One data set concerns MDCKII-WT cells. Briefly: MTT assay for cell viability, MDCKII-WT cells. The following applies: 150 μM, MDCKII-WT cells (data not shown). Format: cell-based, canine. An outline of the steps: (§1)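 MDCKII cells (wild-type or BCRP-overexpressing, from the Netherlands Cancer Institute) were grown in DMEM with 10% FBS and 1% penicillin-streptomycin-glutamine at 37 °C under 5% CO₂. Viability after exposure to test agents was measured by MTT assay, following a cited method with minor modification.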

The next data set relates to MDCKII-BCRP cells. Briefly: MTT assay for cell viability, MDCKII-BCRP cells. Format: cell-based, canine. The following applies: 100 μM, MDCKII-BCRP cells (data not shown). An outline of the steps: as §1
The target in data set [1] is MRP2 (Canis lupus familiaris, UniProt A0A8I3SCV5). Put plainly: MRP2 activity: intracellular accumulation of GSMF. Type of data set: cell-based. The note with it: MDCKII-WT cells.
MRP2 (Canis lupus familiaris, UniProt A0A8I3SCV5), sequence (A0A8I3SCV5 1-1544): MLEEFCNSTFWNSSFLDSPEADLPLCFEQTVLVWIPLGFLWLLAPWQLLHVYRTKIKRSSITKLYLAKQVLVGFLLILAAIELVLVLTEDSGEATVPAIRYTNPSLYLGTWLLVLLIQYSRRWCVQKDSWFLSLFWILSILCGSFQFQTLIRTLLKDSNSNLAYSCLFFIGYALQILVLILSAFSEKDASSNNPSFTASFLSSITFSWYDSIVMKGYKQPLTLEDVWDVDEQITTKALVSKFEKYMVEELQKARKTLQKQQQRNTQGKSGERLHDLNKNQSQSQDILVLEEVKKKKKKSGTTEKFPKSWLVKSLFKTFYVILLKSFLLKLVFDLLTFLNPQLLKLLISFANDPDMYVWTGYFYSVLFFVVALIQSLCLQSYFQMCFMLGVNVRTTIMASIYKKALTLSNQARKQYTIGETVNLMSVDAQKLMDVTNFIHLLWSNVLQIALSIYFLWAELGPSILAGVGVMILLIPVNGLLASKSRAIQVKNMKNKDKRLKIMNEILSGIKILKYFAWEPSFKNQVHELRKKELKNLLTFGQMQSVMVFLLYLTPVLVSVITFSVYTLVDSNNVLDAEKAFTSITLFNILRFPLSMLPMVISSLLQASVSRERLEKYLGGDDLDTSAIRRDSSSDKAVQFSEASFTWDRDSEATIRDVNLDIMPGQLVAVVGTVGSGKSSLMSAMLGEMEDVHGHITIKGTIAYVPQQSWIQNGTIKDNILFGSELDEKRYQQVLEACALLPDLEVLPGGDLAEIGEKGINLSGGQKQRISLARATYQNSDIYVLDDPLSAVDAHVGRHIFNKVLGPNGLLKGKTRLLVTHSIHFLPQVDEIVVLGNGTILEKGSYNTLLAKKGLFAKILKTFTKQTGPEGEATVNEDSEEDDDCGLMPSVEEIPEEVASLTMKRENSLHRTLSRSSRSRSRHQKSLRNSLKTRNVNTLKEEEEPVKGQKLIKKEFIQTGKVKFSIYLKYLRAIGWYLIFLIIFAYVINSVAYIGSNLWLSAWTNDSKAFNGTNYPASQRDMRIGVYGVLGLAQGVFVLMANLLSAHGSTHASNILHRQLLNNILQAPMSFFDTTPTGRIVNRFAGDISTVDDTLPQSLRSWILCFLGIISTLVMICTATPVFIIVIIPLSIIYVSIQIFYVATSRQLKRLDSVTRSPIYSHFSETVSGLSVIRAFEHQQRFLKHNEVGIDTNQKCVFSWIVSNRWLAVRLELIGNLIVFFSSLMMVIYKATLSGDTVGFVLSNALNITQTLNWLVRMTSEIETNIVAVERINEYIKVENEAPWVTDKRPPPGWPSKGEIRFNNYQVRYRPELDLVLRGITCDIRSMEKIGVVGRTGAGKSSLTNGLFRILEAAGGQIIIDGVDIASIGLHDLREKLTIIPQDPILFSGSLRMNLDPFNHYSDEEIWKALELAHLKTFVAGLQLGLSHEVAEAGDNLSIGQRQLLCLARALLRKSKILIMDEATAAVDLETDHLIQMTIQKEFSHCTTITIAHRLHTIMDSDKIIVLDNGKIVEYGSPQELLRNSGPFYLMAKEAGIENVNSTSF
For the next data set, the target named is T1, BCRP (Homo sapiens, UniProt Q9UNQ0).
T1 sequence (Q9UNQ0 1-655): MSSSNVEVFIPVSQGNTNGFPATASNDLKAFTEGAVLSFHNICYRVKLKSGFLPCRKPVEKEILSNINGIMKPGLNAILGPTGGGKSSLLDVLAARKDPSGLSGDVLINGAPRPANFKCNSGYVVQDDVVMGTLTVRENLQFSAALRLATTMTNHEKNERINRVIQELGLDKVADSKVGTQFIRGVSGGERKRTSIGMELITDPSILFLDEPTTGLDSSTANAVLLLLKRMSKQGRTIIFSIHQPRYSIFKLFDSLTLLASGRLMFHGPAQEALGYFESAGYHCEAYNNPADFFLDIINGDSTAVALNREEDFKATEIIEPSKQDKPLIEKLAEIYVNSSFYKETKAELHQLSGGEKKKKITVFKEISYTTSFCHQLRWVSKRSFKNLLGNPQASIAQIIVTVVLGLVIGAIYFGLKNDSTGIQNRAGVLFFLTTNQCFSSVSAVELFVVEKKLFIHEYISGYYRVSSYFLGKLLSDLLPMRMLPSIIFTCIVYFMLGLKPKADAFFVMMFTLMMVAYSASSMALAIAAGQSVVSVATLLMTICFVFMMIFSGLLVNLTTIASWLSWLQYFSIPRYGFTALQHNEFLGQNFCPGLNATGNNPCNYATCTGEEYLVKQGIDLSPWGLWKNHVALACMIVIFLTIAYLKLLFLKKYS
The following applies: concentrations of 12.5–100 μM; cited from earlier work.

Data set [2] concerns the target MRP2 (Homo sapiens, UniProt Q92887). Format: cell-based. The following applies: MDCKII-MRP2 cells, 100 μM spiked in blank serum, Fig. 3(C).
A short description of data set [3]: Pharmacokinetics of oral MTX in rats alone and coadministered with MOC. Type of data set: in vivo, Sprague–Dawley rats. An outline of the steps:
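Groups were dosed orally and in parallel: MTX 5.0 mg/kg with an equal volume of water (n = 6), or with decoction given 0.5 h earlier. Rats were fasted overnight. Tail-vein blood (0.5 mL) was drawn at 0.25–48 h, and serum MTX was measured by fluorescence polarization immunoassay using the kit calibration. AUC0-t was derived by noncompartmental analysis.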

The nature of data set [4]: Mortality of rats observed during the pharmacokinetic study. Format: in vivo, Sprague–Dawley rats. The following applies: oral MTX 5.0 mg/kg alone or coadministered with MOC (three groups). An outline of the steps: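 Male Sprague–Dawley rats (350–450 g) were fasted overnight with water allowed, and food was returned 3 h after dosing. They received oral MTX 5.0 mg/kg, given alone with water or 0.5 h after oral decoction at 2.0 or 4.0 g/kg. A fourth group got 2.0 g/kg thrice daily for 2 days before MTX. Deaths were noted over the 48-h sampling period.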

Setting [5] is: 50 μM, MN/HK experiment, Fig. 3(B).

Marks after values point to notes of the source that are not given here.

We go through 4 compounds from article PMC10962649 (Journal of Food and Drug Analysis, 2024).

MRP2 (Homo sapiens, UniProt Q92887), sequence (Q92887 whole entry): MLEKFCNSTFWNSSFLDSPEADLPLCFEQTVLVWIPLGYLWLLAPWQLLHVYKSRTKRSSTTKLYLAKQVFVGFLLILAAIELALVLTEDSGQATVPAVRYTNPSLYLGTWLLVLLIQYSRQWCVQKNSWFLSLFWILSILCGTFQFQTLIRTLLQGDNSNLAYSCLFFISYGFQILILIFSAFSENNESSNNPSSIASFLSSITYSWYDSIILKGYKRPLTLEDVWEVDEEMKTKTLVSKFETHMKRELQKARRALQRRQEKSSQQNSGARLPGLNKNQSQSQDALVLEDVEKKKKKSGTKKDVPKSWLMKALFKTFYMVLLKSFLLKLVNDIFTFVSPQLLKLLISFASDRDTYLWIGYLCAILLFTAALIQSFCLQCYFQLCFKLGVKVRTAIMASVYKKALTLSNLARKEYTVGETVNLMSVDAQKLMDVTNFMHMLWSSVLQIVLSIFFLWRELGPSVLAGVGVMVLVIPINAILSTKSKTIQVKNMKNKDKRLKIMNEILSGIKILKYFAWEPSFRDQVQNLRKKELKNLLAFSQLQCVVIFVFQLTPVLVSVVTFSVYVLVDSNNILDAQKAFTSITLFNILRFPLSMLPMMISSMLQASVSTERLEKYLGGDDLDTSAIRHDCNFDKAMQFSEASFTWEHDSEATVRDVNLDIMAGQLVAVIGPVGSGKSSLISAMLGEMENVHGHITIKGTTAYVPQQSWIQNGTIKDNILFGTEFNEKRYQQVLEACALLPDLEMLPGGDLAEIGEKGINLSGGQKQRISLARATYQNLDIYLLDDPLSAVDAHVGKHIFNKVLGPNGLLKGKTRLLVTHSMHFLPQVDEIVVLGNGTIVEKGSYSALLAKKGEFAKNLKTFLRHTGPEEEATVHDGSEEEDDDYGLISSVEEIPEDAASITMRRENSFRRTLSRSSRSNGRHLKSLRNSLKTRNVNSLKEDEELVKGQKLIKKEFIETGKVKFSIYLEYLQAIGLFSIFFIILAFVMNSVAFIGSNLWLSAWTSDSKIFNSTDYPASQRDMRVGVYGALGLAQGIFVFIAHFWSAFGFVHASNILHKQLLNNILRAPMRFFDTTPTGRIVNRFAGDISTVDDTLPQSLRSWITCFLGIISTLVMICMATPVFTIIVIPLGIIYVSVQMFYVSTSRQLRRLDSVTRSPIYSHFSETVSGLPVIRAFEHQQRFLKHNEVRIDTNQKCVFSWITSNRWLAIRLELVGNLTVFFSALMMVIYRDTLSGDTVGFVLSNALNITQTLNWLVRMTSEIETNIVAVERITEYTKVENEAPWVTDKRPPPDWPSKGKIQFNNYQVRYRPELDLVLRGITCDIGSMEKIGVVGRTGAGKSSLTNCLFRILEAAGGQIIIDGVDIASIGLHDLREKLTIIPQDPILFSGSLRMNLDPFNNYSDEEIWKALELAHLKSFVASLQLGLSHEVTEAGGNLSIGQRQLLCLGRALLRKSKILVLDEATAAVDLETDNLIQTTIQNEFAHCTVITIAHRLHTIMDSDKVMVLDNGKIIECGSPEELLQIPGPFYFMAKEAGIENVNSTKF

As for `C=CCc1ccc(O)c(-c2ccc(O)c(CC=C)c2)c1` [HK, honokiol], the “Effect on cell viability (MTT)” value in the data set on MDCKII-WT cells and in the data set on MDCKII-BCRP cells was “no toxic effects” each time. In addition, the “Increase of intracellular accumulation of GSMF” value (from here on “Increase”) on MRP2 [1] (25 μM, MN/HK experiment, Fig. 3(B)) stood at 34%; at MRP2 [1] (setting [5]), 75%. Besides, on BCRP, the “Effect on BCRP” value is on record as “significantly inhibited”.

On to `CN(C)C(=O)CCSC(SCCC(=O)O)c1cccc(/C=C/c2ccc3ccc(Cl)cc3n2)c1` (centres unmarked) [MK 571, reference compound], for which the “Increase” value on MRP2 [1] (setting [5]) was 331%; on MRP2 [1] (50 μM, positive control in MOC experiment, Fig. 3(A)) it was 203%; at MRP2 [2], 72%.

Take `C=CCc1ccc(O)c(-c2cc(CC=C)ccc2O)c1` [MN, magnolol]: the “Effect on cell viability (MTT)” value in the data set with MDCKII-WT cells and with MDCKII-BCRP cells was “no toxic effects” throughout. Moreover, the “Increase” value on MRP2 [1] (setting [5]) turned out to be 137%. Besides, the “Effect on BCRP” value at BCRP was “significantly inhibited”.

Turning to `CN(Cc1cnc2nc(N)nc(N)c2n1)c1ccc(C(=O)N[C@@H](CCC(=O)O)C(=O)O)cc1` [MTX, Methotrexate], the “AUC0-t of MTX” value is listed as 44.6 ± 5.0^a μmol·min·mL^−^1 in data set [3] (oral MTX 5.0 mg/kg + water (MTX alone), n = 6, mean ± S.E.); 250.2 ± 31.2 μmol·min·mL^−^1 in data set [3] (oral MTX 5.0 mg/kg, MOC 2.0 g/kg thrice daily for 2 days, 7th dose 0.5 h before MTX, n = 5, mean ± S.E.); 201.5 ± 39.2 μmol·min·mL^−^1 in data set [3] (oral MTX 5.0 mg/kg, single dose MOC 2.0 g/kg 0.5 h before MTX, n = 6, mean ± S.E.); 206.8 ± 35.9 μmol·min·mL^−^1 in data set [3] (oral MTX 5.0 mg/kg, single dose MOC 4.0 g/kg 0.5 h before MTX, n = 6, mean ± S.E.). Besides, the “Mortality of rats during the pharmacokinetic study” value in data set [4] is reported as “all survived very well”.
